Rpn11 inh: Rpn11 (PSMD14) deubiquitinase inhibitors, primary screen, biochemical, fluorescence polarization, uHTS | 360,000 compounds, 0.59% hits | human 26S proteasome, Ub4-pepOG fluorescence polarization; 20S core pre-blocked with epoxomicin | 26S proteasome non-ATPase regulatory subunit 14 (Homo sapiens), O00487 | AID 588493, 2011 | inhibition, % at 20 µM;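 active = inhibition at 20 µM, scaled to each plate's controls, above about 33%, limit read from the data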
Scp1 inh: Scp-1 phosphatase inhibitors, primary screen, biochemical, colorimetric, uHTS | Carboxy-terminal domain RNA polymerase II polypeptide A small phosphatase 1 (Homo … | Recombinant Scp1, phosphopeptide, malachite green phosphate absorbance | inhibition, % at 20 µM | 340,000 compounds, 0.88% hits;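 active = inhibition above about 50% at 20 µM, limit read from the data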;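 note: plate controls were DMSO wells with enzyme for no effect and wells lacking enzyme for full effect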
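System: truncated SCP-1 phosphatase (76-261aa); medium: Tris acetate buffer pH 5.5 with MgCl2 and Tween-20; incubation: 45 min room-temperature reaction, 5 min colour, 30 min stabiliser; compound: single 20 µM dose, 1% DMSO; reagent: Phosphorylated 17-residue peptide substrate; read-out: % inhibition at 20 µM; technique: colorimetric free-phosphate detection, absorbance 630 nm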
STEP block: STEP phosphatase inhibitors, primary screen, biochemical, fluorescence intensity, uHTS | 360,000 compounds, 0.25% hits | recombinant STEP, OMFP fluorogenic substrate | inhibition, % at 20 µM | Tyrosine-protein phosphatase non-receptor type 5 (Homo sapiens), P54829;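 active = inhibition at 20 µM, scaled per plate between control wells, above about 37%, limit read from the data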;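 note: 0% = DMSO with enzyme and substrate and 100% = substrate only without enzyme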
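Test system: STEP tyrosine phosphatase / Reagent: OMFP at 25 µM / Doses: 20 µM, 1% DMSO / Read-out: percent inhibition scaled to no-enzyme and uninhibited-enzyme controls, plate-pattern corrected / Detection: FITC-channel fluorescence of OMFP product / Medium: Bis-Tris buffer pH 6.0, 2.5 mM DTT, 0.005% Tween 20 / Schedule: 20 min at room temperature, dark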
LMPTP block: LMPTP phosphatase inhibitors, primary screen, biochemical, fluorescence intensity, uHTS; Low molecular weight phosphotyrosine protein phosphatase (Homo sapiens), P24666; recombinant LMPTP-A, OMFP fluorogenic substrate; inhibition, % at 20 µM; 360,000 compounds, 0.22% hits;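 active = compounds that cut the enzyme signal by at least half of the control window in the single-dose screen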;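 note: plate controls were DMSO wells with enzyme plus substrate for no effect and substrate without enzyme for full effect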
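Test system – LMPTP-A phosphatase enzyme · Quantity – 0.625 nM LMPTP-A final · Reagent – OMFP substrate, 400 µM final · Dosing – one test concentration per compound, 20 µM, with 3% DMSO overall · Timing – 50 min enzyme reaction at room temperature, protected from light · Detection – fluorescence intensity · Controls – substrate-only low control, DMSO enzyme-plus-substrate high control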
DNMT1 inh: human DNMT1 methyltransferase inhibitors, primary screen, biochemical, molecular beacon, fluorescence, HinP1I cleavage, uHTS | inhibition (reported as % activation of signal), % at 10 µM | 360,000 compounds, 0.83% hits | AID 588458, 2011; in the data active = inhibition above about 50%
Target sequence (P26358 504-1616 limits assumed): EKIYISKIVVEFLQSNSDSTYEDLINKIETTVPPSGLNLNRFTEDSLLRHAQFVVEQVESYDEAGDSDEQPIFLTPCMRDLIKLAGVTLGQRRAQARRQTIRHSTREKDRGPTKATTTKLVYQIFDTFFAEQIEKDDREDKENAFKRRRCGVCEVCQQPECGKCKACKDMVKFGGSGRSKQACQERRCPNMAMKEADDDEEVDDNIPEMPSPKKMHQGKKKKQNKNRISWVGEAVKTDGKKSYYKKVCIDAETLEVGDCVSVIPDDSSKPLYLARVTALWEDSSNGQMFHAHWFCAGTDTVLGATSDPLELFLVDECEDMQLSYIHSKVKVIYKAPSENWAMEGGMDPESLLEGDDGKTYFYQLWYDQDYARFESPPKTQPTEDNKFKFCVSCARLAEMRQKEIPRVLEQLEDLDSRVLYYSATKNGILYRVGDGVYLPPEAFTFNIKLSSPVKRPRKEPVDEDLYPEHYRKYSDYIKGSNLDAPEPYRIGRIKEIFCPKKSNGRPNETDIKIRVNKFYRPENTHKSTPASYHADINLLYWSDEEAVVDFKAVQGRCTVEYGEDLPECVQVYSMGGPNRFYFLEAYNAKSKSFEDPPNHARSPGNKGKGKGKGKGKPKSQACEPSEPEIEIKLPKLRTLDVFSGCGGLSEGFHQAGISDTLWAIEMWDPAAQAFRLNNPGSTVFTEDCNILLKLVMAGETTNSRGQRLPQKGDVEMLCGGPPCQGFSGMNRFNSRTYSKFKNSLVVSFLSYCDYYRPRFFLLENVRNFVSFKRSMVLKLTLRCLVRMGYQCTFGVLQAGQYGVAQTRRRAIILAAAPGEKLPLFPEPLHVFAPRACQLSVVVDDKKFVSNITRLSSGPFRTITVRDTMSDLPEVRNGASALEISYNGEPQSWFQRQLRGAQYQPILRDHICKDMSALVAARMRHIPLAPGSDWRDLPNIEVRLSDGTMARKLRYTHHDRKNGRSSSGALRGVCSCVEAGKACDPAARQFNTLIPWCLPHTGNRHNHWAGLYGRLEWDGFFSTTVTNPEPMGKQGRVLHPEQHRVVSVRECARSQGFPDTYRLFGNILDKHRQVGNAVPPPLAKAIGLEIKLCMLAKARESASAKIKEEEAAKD
SUMO1 PPI mod: modulators of SUMO1 protein-protein interactions, primary screen, biochemical, uHTS; Small ubiquitin-related modifier 1 (Homo sapiens), P63165; SUMO1 binding to a labelled peptide, TR-FRET, 1 h; inhibition, % at 20 µM; 360,000 compounds, 0.33% hits; in the data active = inhibition above about 37%
DNMT1 interf DR: spectral interference with molecular beacon fluorescence, dose response, artefact control for DNMT1 inhibitor project, biochemical, fluorescent molecular beacon; AID 602382, 2012; IC50, µM; spectral interference counter-screen; 200 tested, under 10 active; shares compounds with DNMT1 inh; call rule not given here
DNMT1 confirm: DNMT1 methyltransferase inhibitor retest, confirmation, biochemical, molecular beacon, fluorescence, single concentration. 2,300 compounds, 8% hits. AID 602385, 2012. inhibition, % at 10 µM. shares compounds with DNMT1 inh. DNMT1 molecular beacon HinP1I cleavage;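 active = average inhibition of at least 30% in the single-concentration confirmation test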
DNMT1 interf: shows spectral interference in the DNMT1 beacon assay; DNMT1 molecular beacon spectral interference counterscreen, fluorescence 485/520; activation (fluorescence interference), % at 10 µM; AID 602387; 2,300 compounds, 1% hits; shares compounds with DNMT1 inh;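 active = activation of at least 30% at 10 µM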;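 note: DNMT1 catalytic domain with a HinP1I cleavage step and a FAM/dabcyl DNA beacon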
The depositor's hits bear a star; nt = not tested or not shown. Compounds with a hit are over-represented: about 2.3% of the library has one in this group of screens.

SMILES	Rpn11 inh	Scp1 inh	STEP block	LMPTP block	DNMT1 inh	SUMO1 PPI mod	DNMT1 confirm	DNMT1 interf	others
CCN1/C(=C/c2sc(-c3ccccc3C)c[n+]2C)Sc2ccccc21	-5.5	12.2	1.8	4.1	-1.1	-12.7	nt	nt
Cc1cc(C)c(S(=O)(=O)N2CCCCC2CCNC(=O)C(=O)NC2CC2)c(C)c1 (stereo unspecified)	-4.3	3.9	-1.1	-0.3	2.7	4.3	nt	nt
ClN=C1C=CC=CC1=NCl	-19.5	nt	8.5	68.3*	113.5*	56.7*	36.5*	-8.0	DNMT1 interf DR=>99
O=C(/C=C/c1ccco1)N1CCC(Cc2ccccc2)CC1	23.3	16.9	1.2	3.8	86.8*	1.0	6.6	-1.6
Cc1nn(C)c(C)c1NC(=O)CSc1nc(Cc2ccccc2)nc2c1cnn2-c1ccccc1	9.7	7.1	4.3	0.5	50.6*	-5.4	1.2	-1.4
CCc1cccc(CC)c1-n1c(SCC(=O)c2c(N)n(C)c(=O)n(C)c2=O)nnc1-c1cccnc1	13.9	-2.4	3.3	0.5	59.5*	2.7	0.3	-3.2
O=C(Nc1nnc(-c2ccccc2F)s1)Nc1ccccc1F	-2.7	2.1	0.9	-1.6	52.7*	0.8	2.6	2.7
COc1cc(OC)c2ccc(=O)oc2c1C(CC(=O)N1CCCC1)c1ccc2c(c1)OCO2 (stereo unspecified)	-8.6	47.6	7.7	2.5	72.2*	-1.9	-0.1	-3.8
NC(=O)CSc1nc2scc(-c3ccco3)c2c(=O)n1-c1ccccc1	20.8	-2.3	4.1	47.2	50.2*	13.5	2.6	1.4
O=C(c1ccccc1)C1OC1C(=O)c1ccccc1 (stereo unspecified)	-2.1	-10.5	4.4	2.5	50.2*	9.3	8.7	9.8
C/C(=N/NC(=O)c1cc(-c2cccc([N+](=O)[O-])c2)n[nH]1)c1cccc(O)c1	1.1	-1.7	-0.3	0.0	88.5*	-13.7	2.8	5.2
Cc1ccnc(NS(=O)(=O)c2ccc(N3C(=O)c4ccccc4C3=O)cc2)n1	-6.0	-2.7	0.4	-1.3	-0.4	-17.8	nt	nt
Nc1nnnn1/N=C/c1cc(Cl)cc(Cl)c1OCc1ccc(Cl)cc1Cl	-3.2	3.6	-1.3	0.6	58.8*	1.0	2.2	1.8
COC(=O)c1ccc(CCc2cc(O)ccc2O)cc1	22.8	-10.4	-0.6	-0.2	72.3*	-2.1	4.1	4.9
Clc1ccc(C2Nc3cccc4cccc(c34)N2)cc1	-1.0	8.3	6.6	2.8	-29.4	-9.7	nt	nt
O=C(Nc1nnc(-c2ccccc2SCc2ccccc2)s1)Nc1ccccc1F	-1.7	-3.4	1.3	-1.8	41.6	1.9	nt	nt
S=c1[nH]nc(-c2ccncc2)n1/N=C/C=C/c1ccco1	-32.6	8.1	0.6	-0.9	62.6*	26.8	4.5	3.0
CN(c1ccccc1)c1ccc(/C=C(\CCC(=O)O)c2nc3ccccc3s2)cc1[N+](=O)[O-]	-3.5	8.2	0.9	2.7	73.7*	10.1	26.9	-3.7	DNMT1 interf DR=>99
NC(=O)C1CCN(CC(=O)Nc2ccccc2C(=O)NC2CC2)CC1	-1.7	-5.7	-3.4	-1.0	3.5	2.4	nt	nt
O=C1NC(=O)/C(=C/c2ccc(-c3cc(C(=O)O)ccc3Cl)o2)S1	20.2	28.6	22.2	-5.5	30.1	12.4	nt	nt
COc1ccc(C(=O)OCn2nnc3ccccc3c2=O)cc1	-5.7	-10.6	0.7	-0.6	3.7	-0.2	nt	nt
CC(C)(C)c1ccc(/C=N/NC(=O)C2CCCC2)cc1	-1.6	-1.8	-2.2	1.6	76.8*	-7.2	1.1	2.1
O=C(C1CCC(=O)N(C2CC2)C1)N1CCN(c2cccc(Cl)c2)CC1 (stereo unspecified)	-7.8	-10.2	1.2	-0.3	-0.7	1.1	nt	nt
NC(=S)NN=C1c2cc(Cl)ccc2-c2c1cc(Cl)cc2[N+](=O)[O-]	16.4	-0.3	-0.3	34.2	51.0*	-8.8	2.0	-7.2
CCNc1nc(NCC)nc(C(=O)NN)n1	-3.4	-4.2	0.4	-1.0	91.0*	-2.0	4.9	6.4
SMILES	Rpn11 inh	Scp1 inh	STEP block	LMPTP block	DNMT1 inh	SUMO1 PPI mod	DNMT1 confirm	DNMT1 interf	others
CCN(C(=O)Cn1c(=O)n(-c2cc(OC)c(OC)c(OC)c2)c(=O)c2ccccc21)c1cccc(C)c1	-4.6	-8.4	-3.3	-1.1	130.4*	4.3	3.1	2.1
COc1cccc(C2c3c(-c4cc(Cl)c(C)cc4O)n[nH]c3C(=O)N2Cc2cccnc2)c1 (stereo unspecified)	0.1	2.6	0.7	7.9	98.1*	2.3	2.3	4.5
Cc1cccc2cc(/C=N/NC(=O)c3ccncc3)c(Cl)nc12	-3.4	-10.7	-2.7	-1.2	-0.3	-1.6	nt	nt
Cn1c(=O)c(=O)n(C)c2cc(S(=O)(=O)N3CCCC3C(=O)NCc3ccco3)ccc21 (stereo unspecified)	-1.3	-1.8	-4.1	-1.9	4.9	2.0	nt	nt
Cc1cc(NC(=O)CSc2cn(CCNC(=O)c3ccccc3)c3ccccc23)no1	-15.7	39.1	5.5	4.3	71.8*	6.9	7.2	-0.2
Cc1cc2oc3ccc(NCCCn4ccnc4)cc3c(=O)c2cc1C	nt	-3.6	1.1	1.3	56.4*	18.8	0.9	1.4
CCCCCCCCC(=O)c1c(OC)oc(C=O)cc1=O	nt	nt	-4.3	7.5	98.3*	8.2	38.2*	3.0	DNMT1 interf DR=>99
CC(/C=N/n1c(-c2ccncc2)n[nH]c1=S)=C\c1ccco1	-8.5	9.8	7.9	9.8	83.0*	20.3	2.5	3.0
O=C(Cc1ccc(S(=O)(=O)N2CCOCC2)s1)Nc1ccc(N2CCOCC2)cc1	2.1	4.3	2.7	1.9	1.9	-11.5	nt	nt
OC[C@H]1O[C@@H]2O[C@H]3[C@H](O)[C@@H](O)[C@@H](O[C@H]4[C@H](O)[C@@H](O)[C@@H](O[C@H]5[C@H](O)[C@@H](O)[C@@H](O[C@H]6[C@H](O)[C@@H](O)[C@@H](O[C@H]7[C@H](O)[C@@H](O)[C@@H](O[C@H]1[C@H](O)[C@H]2O)O[C@@H]7CO)O[C@@H]6CO)O[C@@H]5CO)O[C@@H]4CO)O[C@@H]3CO	nt	-9.0	nt	nt	nt	nt	nt	nt
C/C(=N\Nc1ccc(C(=O)O)cc1)c1ccc(S(=O)(=O)NCc2ccco2)cc1	-4.6	-9.0	-1.3	0.9	0.2	-16.1	nt	nt

Assay outcomes from PubChem.
